Laboratory results reported in PMC3328401 (Journal of Medicinal Chemistry, 2012).

How the values were obtained:
[1] = Solubility in aqueous media; settings: aqueous media / water
[2] = Chemical hydrolysis of cycloSal phosphate triesters in phosphate buffer; type: physicochemical; settings: phosphate buffer 50 mM, pH 7.3, 37°C, ~15% acetonitrile
[3] = test system: OVCAR-3 cells; assay: Uptake kinetics; type: cell-based, human
In short: (§1)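 Cells were plated at 2×10⁵/well in 6-well plates in 3 mL growth medium: OVCAR-3 in RPMI-1640 with 20% FBS, LS 174T in EMEM with 10% FBS. After 24 h, radiolabeled compound (~13.6–46.9 kBq/mL) was added at staggered times, up to 360 min, in triplicate. Medium was gamma-counted for radioactive concentration. Cells were washed twice with ice-cold PBS, trypsinized and gamma-counted for cell-associated activity.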

[4] = test system: LS 174T cells; assay: Uptake kinetics; type: cell-based, human
[5] = test system: LS 174T colorectal adenocarcinoma cells; assay: Clonogenic survival and cell-retained 125I; type: cell-based, human; settings: 4 h, 185 kBq/mL
In short: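 LS 174T cells (2×10⁶ per T75) attached ~18 h, then exposed 4 h at 37°C to radiolabeled compound (185 kBq) or to nonradioactive medium for controls. Cells were washed, trypsinized and counted for viability. 1 mL of a 1×10⁶ cells/mL suspension was gamma-counted for cell-associated ¹²⁵I. Cells were plated in duplicate T25 flasks at 1,000, 500 and 100 cells/flask. Methanol-fixed colonies were scored after three weeks. Surviving fraction is treated/control colonies.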

[6] = test system: OVCAR-3 cells; assay: Subcellular distribution of 125I-labeled reagents; type: cell-based, human; settings: for ^125I in cytoplasm, 24 hours / ^125I in nucleus, 24 hours: 1 h incubation then 24 h in fresh nonradioactive medium; for ^125I in cytoplasm, 1 hour / ^125I in nucleus, 1 hour: 1 h incubation, 55.5 kBq/mL
In short: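 OVCAR-3 cells were kept in RPMI-1640 with insulin, 2 mM L-glutamine and 20% FBS and expanded as intraperitoneal xenografts in athymic nude mice. Cells in six T150 flasks attached overnight, then were exposed 1 h to ¹²⁵I compound (55.5 kBq/mL). Three flasks were processed immediately and three after 24 h in fresh medium. Cells were trypsinized, counted, fractionated into nuclear/cytoplasmic compartments and gamma-counted.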

[7] = test system: LS 174T and OVCAR-3 cancer cell lines; assay: Uptake kinetics, cell-associated activity after 3 h; type: cell-based, human; settings: after 3 h incubation
In short: as §1

[8] = biological target: human BChE (Homo sapiens, UniProt P06276); assay: Gel electrophoresis/autoradiography of radioactive compounds with BChE; type: binding; settings: BChE 0.02 U or increasing activities, 30 min
Sequence of human BChE (P06276 29-602): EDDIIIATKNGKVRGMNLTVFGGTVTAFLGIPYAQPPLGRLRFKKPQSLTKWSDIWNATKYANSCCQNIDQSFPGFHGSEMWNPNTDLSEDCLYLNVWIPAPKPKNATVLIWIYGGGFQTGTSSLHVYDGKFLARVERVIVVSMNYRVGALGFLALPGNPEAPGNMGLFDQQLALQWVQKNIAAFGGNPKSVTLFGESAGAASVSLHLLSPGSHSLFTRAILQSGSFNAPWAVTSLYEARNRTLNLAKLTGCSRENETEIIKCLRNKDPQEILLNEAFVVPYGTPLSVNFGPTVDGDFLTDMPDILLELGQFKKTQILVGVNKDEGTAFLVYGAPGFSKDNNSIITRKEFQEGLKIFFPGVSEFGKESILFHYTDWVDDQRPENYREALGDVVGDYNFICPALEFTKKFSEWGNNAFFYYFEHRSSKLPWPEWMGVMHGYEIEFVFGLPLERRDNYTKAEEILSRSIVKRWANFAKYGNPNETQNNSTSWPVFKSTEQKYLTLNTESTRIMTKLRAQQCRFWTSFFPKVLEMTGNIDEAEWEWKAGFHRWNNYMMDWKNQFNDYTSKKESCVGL
In short: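 Radioactive compounds with human BChE were run on native and nonreducing SDS-PAGE gels at constant 150 V or 190 V for 1 h. Gels were exposed to autoradiography film at −80°C for 1–48 h, depending on applied radioactivity. Native gels were stained for BChE activity with 1 mM butyrylthiocholine iodide as substrate (Karnovsky–Roots method).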

[9] = test system: OVCAR-3 cells; assay: Concentration-dependent uptake; type: cell-based, human; settings: OVCAR-3, 3 h exposure, estimated
[10] = test system: LS 174T cells; assay: Concentration-dependent uptake; type: cell-based, human; settings: 3 h exposure, estimated
[11] = test system: U-87 MG cells; assay: Subcellular distribution and DNA retention of 125I; type: cell-based, human
In short: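 U-87 MG cells (~1×10⁶ per T75, EMEM with 10% FBS) were grown 24 h, then given radiolabeled compound for 1 h. They were processed immediately or after 24 h in fresh nonradioactive medium. Pellets (1,000 rpm, 4°C, 15 min) were fractionated with nuclear/cytoplasmic extraction reagents into cytoplasm, soluble nuclear and DNA fractions, which were gamma-counted. DNA-bound ¹²⁵I was also measured after genomic-tip DNA isolation. Longer exposures of 40–144 h were also run.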

[12] = test system: U-87 MG glioblastoma cells; assay: Clonogenic survival; type: cell-based, human; settings: U-87, after eight weeks in culture
[13] = Lipophilicity, shake-tube method n-octanol/phosphate buffered saline; type: physicochemical; settings: n-octanol / phosphate buffered saline 10 mM, pH 6.8
[14] = after intratumor injections; cited from earlier work
[15] = intravenously administered; cited from earlier work

## CC(C)(C)c1cc(C(C)(C)C)c2c(c1F)COP(=O)(OC[C@H]1O[C@@H](n3cc(I)c(=O)[nH]c3=O)C[C@@H]1O)O2 (some centres unmarked) [compound 8, 5-Iodo-5′-O-[cyclo-3,5-di-(tert-butyl)-6-fluoroSaligenyl]-2′-deoxyuridine Monophosphate]
[1]
  solubility: lower water solubility

## Cc1cccc2c1OP(=O)(OC[C@H]1O[C@@H](n3cc([125I])c(=O)[nH]c3=O)C[C@@H]1O)OC2 (some centres unmarked) [7b-slow, 5-[^125I]-Iodo-5′-O-cyclo(3-methylSaligenyl)-2′-deoxyuridine Monophosphate]
[2]
  k (rate of hydrolysis): 0.000463 min⁻¹
[3]
  cell-associated radioactivity, OVCAR-3 compared to LS 174T: 1.7 ×
[3]; OVCAR-3, after 6 h
  ratio of slow to fast uptake: 3.5
[4]; after 6 h
  ratio of slow to fast uptake: 3.0
[5]
  125I retained per cell: 0.566 (0.333) mBq ^125I/cell
  surviving fraction: 0.63 (0.22) mBq
[6]
  ^125I in cytoplasm, 24 hours: 1.8 (0.6) cpm/10^3 cells (std dev)
  ^125I in nucleus, 24 hours: 29.3 (7.0) cpm/10^3 cells (std dev)
  ^125I in cytoplasm, 1 hour: 13.0 (1.3) cpm/10^3 cells (std dev)
  ^125I in nucleus, 1 hour: 5.4 (0.4) cpm/10^3 cells (std dev)

## CC(C)(C)c1cc(C(C)(C)C)c2c(c1F)COP(=O)(OC[C@H]1O[C@@H](n3cc([125I])c(=O)[nH]c3=O)C[C@@H]1F)O2 (some centres unmarked) [24b, 5-[^125I]-Iodo-5′-O-[cyclo-3,5-Di-(tert-butyl)-6-fluoroSaligenyl]-3′-fluoro-2′,3′-dideoxyuridine]
[1]
  solubility: low solubility

## CC(C)(C)c1cc(C(C)(C)C)c2c(c1F)COP(=O)(OC[C@H]1O[C@@H](n3cc([125I])c(=O)[nH]c3=O)C[C@@H]1O)O2 (some centres unmarked) [8b-fast, 5-[^125I]-Iodo-5′-O-[cyclo-3,5-di-(tert-butyl)-6-fluoroSaligenyl]-2′-deoxyuridine Monophosphate]
[7]
  cell associated activity relative to the corresponding 6b diastereomer: > 110 ×
  cell associated activity relative to the corresponding 7b diastereomer: > 20 ×

## CC(C)(C)c1cc(C(C)(C)C)c2c(c1F)COP(=O)(OC[C@H]1O[C@@H](n3cc([125I])c(=O)[nH]c3=O)C[C@@H]1O)O2 (some centres unmarked) [8b-slow, 5-[^125I]-Iodo-5′-O-[cyclo-3,5-di-(tert-butyl)-6-fluoroSaligenyl]-2′-deoxyuridine Monophosphate]
[8]
  binding to BChE on gel autoradiograph: BChE activity-dependent binding
[7]
  cell associated activity relative to the corresponding 6b diastereomer: ~ 180 ×
  cell associated activity relative to the corresponding 7b diastereomer: 35 ×
[6]
  ^125I in cytoplasm, 24 hours: 2.8 (0.7) cpm/10^3 cells (std dev)
  ^125I in nucleus, 24 hours: 91.6 (5.7) cpm/10^3 cells (std dev)
  ^125I in cytoplasm, 1 hour: 87.3 (7.5) cpm/10^3 cells (std dev)
  ^125I in nucleus, 1 hour: 7.8 (0.6) cpm/10^3 cells (std dev)

## O=c1[nH]c(=O)n([C@H]2C[C@H](O)[C@@H](COP3(=O)OCc4ccccc4O3)O2)cc1[125I] (some centres unmarked) [6b-slow, 5-[^125I]-Iodo-5′-O-cycloSaligenyl-2′-deoxyuridine Monophosphate]
[2]
  k (rate of hydrolysis): 0.00152 min⁻¹
[3]; OVCAR-3, after 90 min
  uptake ratio of slow to fast diastereomer: ~ 1.7
[3]; OVCAR-3, up to 90 min
  uptake rate, slow relative to fast diastereomer: 6.5 ×
[4]; after 90 min
  uptake ratio of slow to fast diastereomer: ~ 1.7
[4]; up to 90 min
  uptake rate, slow relative to fast diastereomer: 4.6 ×
[9]
  Bmax: > 50,000 molecules/cell
[10]
  Bmax: ~ 6,800 molecules/cell
[11]; U-87, 40-h incubation, 19.6 kBq/mL, genomic tips method
  125I accumulated in DNA: 1.18 (0.11) mBq ^125I/cell
[12]
  colony formation: failed to produce any colonies
[6]
  ^125I in cytoplasm, 24 hours: 6.0 (0.7) cpm/10^3 cells (std dev)
  ^125I in nucleus, 24 hours: 31.3 (6.0) cpm/10^3 cells (std dev)
  ^125I in cytoplasm, 1 hour: 14.8 (6.8) cpm/10^3 cells (std dev)
  ^125I in nucleus, 1 hour: 4.9 (2.5) cpm/10^3 cells (std dev)
[13]
  Log P: 0.66 (± 0.03)

## Cc1cccc2c1OP(=O)(OC[C@H]1O[C@@H](n3cc([125I])c(=O)[nH]c3=O)C[C@@H]1O)OC2 (some centres unmarked) [7b-fast, 5-[^125I]-Iodo-5′-O-cyclo(3-methylSaligenyl)-2′-deoxyuridine Monophosphate]
[2]
  k (rate of hydrolysis): 0.000544 min⁻¹
[5]
  125I retained per cell: 0.196 (0.06) mBq ^125I/cell

## CC(C)(C)c1cc(C(C)(C)C)c2c(c1F)COP(=O)(OC[C@H]1O[C@@H](n3cc([125I])c(=O)[nH]c3=O)C[C@@H]1F)O2 (some centres unmarked) [24b-slow, 5-[^125I]-Iodo-5′-O-[cyclo-3,5-Di-(tert-butyl)-6-fluoroSaligenyl]-3′-fluoro-2′,3′-dideoxyuridine]
[2]
  k (rate of hydrolysis): 0.000224 min⁻¹
[8]
  binding to BChE on gel autoradiograph: BChE activity-dependent binding
[11]; U-87 MG, 1 h treatment
  uptake and retention lower in the cytoplasm, nucleus and DNA: ~ 20 ×
[11]; U-87 MG, 24 h in fresh medium
  presence in intracellular compartments at 24 h: practically undetectable

## CC(C)(C)c1cc(C(C)(C)C)c2c(c1F)COP(=O)(O[C@H]1C[C@H](n3cc(I)c(=O)[nH]c3=O)O[C@@H]1CO)O2 (some centres unmarked) [compound 14, 5-Iodo-3′-O-[cyclo-3,5-di-(tert-butyl)-6-fluoroSaligenyl]-2′-deoxyuridine Monophosphate]
[1]
  solubility: lower water solubility

## CC(C)(C)c1cc(C(C)(C)C)c2c(c1F)COP(=O)(OC[C@H]1O[C@@H](n3cc(I)c(=O)[nH]c3=O)C[C@@H]1F)O2 (some centres unmarked) [compound 24, 5-Iodo-5′-O-[cyclo-3,5-Di-(tert-butyl)-6-fluoroSaligenyl]-3′-fluoro-2′,3′-dideoxyuridine Monophosphate]
[1]
  solubility: lower water solubility

## O=c1[nH]c(=O)n([C@H]2C[C@H](O)[C@@H](COP3(=O)OCc4ccccc4O3)O2)cc1[125I] (some centres unmarked) [6b-fast, 5-[^125I]-Iodo-5′-O-cycloSaligenyl-2′-deoxyuridine Monophosphate]
[2]
  k (rate of hydrolysis): 0.00225 min⁻¹
[9]
  Bmax: ~ 7,400 molecules/cell
[10]
  Bmax: ~ 1,300 molecules/cell
[12]
  colony formation: failed to produce any colonies

## O=c1[nH]c(=O)n([C@H]2C[C@H](O)[C@@H](CO)O2)cc1[125I] [^125IUdR, 5-[^125I]Iodo-2′-deoxyuridine]
[14]
  injected ^125IUdR associated with one gram of tumor: ~ 0.02%
  tumor uptake, range: 0.001–0.06 % ID/g
[15]
  time to destruction in circulation: within a few min
